Reference: ChEMBL document CHEMBL1149351, “4-Amino-2-alkyl-butyramides as small molecule CCR2 antagonists with favorable pharmacokinetic properties” (Bioorg Med Chem Lett, 2006)

Legend:
[1] = molecular target: T1, C-C chemokine receptor type 2 (Homo sapiens, UniProt P41597); assay: Displacement of [125I]MCP-1 from human CCR2b expressed in CHO cells; assay type: cell-based
Target sequence in this assay (P41597 whole entry): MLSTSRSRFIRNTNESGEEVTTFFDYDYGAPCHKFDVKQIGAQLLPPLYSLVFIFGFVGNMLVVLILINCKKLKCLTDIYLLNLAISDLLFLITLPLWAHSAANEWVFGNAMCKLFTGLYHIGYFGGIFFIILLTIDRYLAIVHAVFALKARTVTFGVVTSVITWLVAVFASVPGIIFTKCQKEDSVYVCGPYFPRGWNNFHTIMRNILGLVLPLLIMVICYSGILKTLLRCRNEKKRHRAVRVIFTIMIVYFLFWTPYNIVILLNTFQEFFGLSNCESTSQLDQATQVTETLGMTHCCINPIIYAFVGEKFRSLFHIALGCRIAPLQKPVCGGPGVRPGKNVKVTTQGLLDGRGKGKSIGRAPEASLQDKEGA

[2] = molecular target: C-X-C chemokine receptor type 4 (Homo sapiens) (UniProt P61073); assay: Inhibition of human CXCR4 at 1 uM
[3] = molecular target: C-C chemokine receptor type 5 (Homo sapiens) (UniProt P51681); assay: Inhibition of CCR5 at 1 uM
[4] = molecular target: C-C chemokine receptor type 8 (Homo sapiens) (UniProt P51685); assay: Inhibition of CCR8 at 1 uM
Rattus norvegicus [5] = assay: AUC in Sprague-Dawley rat at 1 mg/kg, iv; assay type: ADME, organism-based, Plasma; set-up: dose 1 mg/kg, route intravenous; conditions: in vivo
[6] = Clearance in Sprague-Dawley rat at 1 mg/kg, iv; assay type: ADME, organism-based; set-up: dose 1 mg/kg, route intravenous; conditions: in vivo
[7] = Volume of distribution in Sprague-Dawley rat at 1 mg/kg, iv; assay type: ADME, organism-based; set-up: dose 1 mg/kg, route intravenous; conditions: in vivo, read-out: Vdss
[8] = Half life in Sprague-Dawley rat at 1 mg/kg, iv; assay type: ADME, organism-based; set-up: dose 1 mg/kg, route intravenous; conditions: in vivo
[9] = Cmax in Sprague-Dawley rat at 3 mg/kg, po; assay type: ADME, organism-based; set-up: dose 3 mg/kg, route oral; conditions: in vivo
Rattus norvegicus [10] = assay: Tmax in Sprague-Dawley rat at 3 mg/kg, po; assay type: ADME, organism-based; set-up: dose 3 mg/kg, route oral; conditions: in vivo
Rattus norvegicus [11] = assay: Oral bioavailability in Sprague-Dawley rat at 3 mg/kg, po; assay type: ADME, organism-based; conditions: in vivo
Rattus norvegicus [12] = assay: AUC in Sprague-Dawley rat at 3 mg/kg, po; assay type: ADME, organism-based, Plasma; set-up: dose 3 mg/kg, route oral; conditions: in vivo
[13] = molecular target: T1, C-C chemokine receptor type 2; assay: Displacement of [125I]MCP-1 from human CCR2b expressed in human monocyte cells; assay type: cell-based
Outline: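 Human monocytes (5 × 10⁴) incubated with ¹²⁵I-hMCP-1 (20–50 pM; 2200 Ci/mmol) plus varying unlabeled competitor, 60 min at room temperature, in 50 mM HEPES, 5 mM MgCl₂, 1 mM CaCl₂, pH 7.4. Stopped by filtration on PEI-presoaked GF/B filters, washed with 25 mM HEPES pH 7.5/500 mM NaCl, then scintillation counted. Means of at least two separate experiments.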
Target sequence in this assay (P41597 whole entry): as above

[14] = molecular target: T1, C-C chemokine receptor type 2; assay: Activity at CCR2b by calcium flux based FLIPR assay in CHO cells; assay type: functional, cell-based
Target sequence in this assay (P41597 whole entry): as above

[15] = molecular target: T2, C-C chemokine receptor type 1 (Homo sapiens) (UniProt P32246); assay: Inhibition of human CCR1 at 1 uM
T2 sequence (whole entry): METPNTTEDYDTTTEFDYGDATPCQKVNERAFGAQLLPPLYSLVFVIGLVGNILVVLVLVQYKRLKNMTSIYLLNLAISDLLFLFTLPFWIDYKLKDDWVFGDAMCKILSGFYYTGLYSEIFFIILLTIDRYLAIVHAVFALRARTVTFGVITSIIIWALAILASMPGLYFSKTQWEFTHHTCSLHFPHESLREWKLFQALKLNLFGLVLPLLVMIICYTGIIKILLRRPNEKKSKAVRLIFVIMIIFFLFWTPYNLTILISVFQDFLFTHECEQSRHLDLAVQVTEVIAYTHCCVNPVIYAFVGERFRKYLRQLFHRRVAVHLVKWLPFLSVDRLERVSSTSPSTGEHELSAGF

[16] = molecular target: T3, C-C chemokine receptor type 3 (Homo sapiens) (UniProt P51677); assay: Inhibition of human CCR3 at 4 uM
T3 sequence (whole entry): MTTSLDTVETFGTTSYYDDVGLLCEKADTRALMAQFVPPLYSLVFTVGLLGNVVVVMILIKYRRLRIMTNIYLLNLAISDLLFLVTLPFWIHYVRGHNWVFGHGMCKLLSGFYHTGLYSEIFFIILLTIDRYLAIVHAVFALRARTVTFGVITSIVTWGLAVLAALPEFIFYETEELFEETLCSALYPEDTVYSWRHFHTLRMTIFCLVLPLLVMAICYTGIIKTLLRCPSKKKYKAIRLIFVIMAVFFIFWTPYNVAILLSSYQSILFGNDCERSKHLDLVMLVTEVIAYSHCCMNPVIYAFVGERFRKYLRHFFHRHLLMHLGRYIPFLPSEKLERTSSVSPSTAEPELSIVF

[17] = molecular target: T1, C-C chemokine receptor type 2; assay: Inhibition of [125I]MCP-1 binding to human CCR2b expressed in CHO cells at 1 uM; assay type: cell-based
Target sequence in this assay (P41597 whole entry, looked up): as the sequence (P41597 whole entry) above

[18] = molecular target: T1, C-C chemokine receptor type 2; assay: Inhibition of [125I]MCP-1 binding to human CCR2b expressed in human monocyte cells at 1 uM; assay type: cell-based
Outline: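 Competition binding on human monocytes (5 × 10⁴ cells) with ¹²⁵I-hMCP-1 (20–50 pM) in 50 mM HEPES, 5 mM MgCl₂, 1 mM CaCl₂, pH 7.4, for 60 min at room temperature. Stopped by filtration through filters presoaked in 0.1% polyethyleneimine, washed with 25 mM HEPES pH 7.5 plus 500 mM NaCl. Bound label read by scintillation counting. Mean of at least two separate experiments.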
Target sequence in this assay (P41597 whole entry, looked up): as the sequence (P41597 whole entry) above

C-X-C chemokine receptor type 4 (Homo sapiens), sequence (P61073 whole entry): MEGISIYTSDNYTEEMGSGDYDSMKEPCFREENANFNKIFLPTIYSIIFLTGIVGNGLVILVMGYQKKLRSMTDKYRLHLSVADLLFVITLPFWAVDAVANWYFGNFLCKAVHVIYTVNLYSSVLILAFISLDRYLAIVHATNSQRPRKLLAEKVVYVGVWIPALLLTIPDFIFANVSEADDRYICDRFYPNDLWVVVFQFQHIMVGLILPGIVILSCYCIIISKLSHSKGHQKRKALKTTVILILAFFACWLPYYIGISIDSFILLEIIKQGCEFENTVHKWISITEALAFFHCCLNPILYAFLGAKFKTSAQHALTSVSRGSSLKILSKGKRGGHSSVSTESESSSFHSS
C-C chemokine receptor type 8 (Homo sapiens), sequence (P51685 whole entry): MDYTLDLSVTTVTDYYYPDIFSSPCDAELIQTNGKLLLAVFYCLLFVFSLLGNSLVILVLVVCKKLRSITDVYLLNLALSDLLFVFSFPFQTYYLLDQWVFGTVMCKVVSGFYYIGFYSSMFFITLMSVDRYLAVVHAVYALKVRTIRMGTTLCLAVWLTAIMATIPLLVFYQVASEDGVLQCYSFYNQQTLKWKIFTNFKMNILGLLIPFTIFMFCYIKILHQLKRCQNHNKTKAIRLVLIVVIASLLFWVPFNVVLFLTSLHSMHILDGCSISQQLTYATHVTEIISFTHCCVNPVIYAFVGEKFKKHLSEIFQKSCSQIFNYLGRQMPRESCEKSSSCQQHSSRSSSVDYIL
C-C chemokine receptor type 5 (Homo sapiens), sequence (P51681 whole entry, looked up): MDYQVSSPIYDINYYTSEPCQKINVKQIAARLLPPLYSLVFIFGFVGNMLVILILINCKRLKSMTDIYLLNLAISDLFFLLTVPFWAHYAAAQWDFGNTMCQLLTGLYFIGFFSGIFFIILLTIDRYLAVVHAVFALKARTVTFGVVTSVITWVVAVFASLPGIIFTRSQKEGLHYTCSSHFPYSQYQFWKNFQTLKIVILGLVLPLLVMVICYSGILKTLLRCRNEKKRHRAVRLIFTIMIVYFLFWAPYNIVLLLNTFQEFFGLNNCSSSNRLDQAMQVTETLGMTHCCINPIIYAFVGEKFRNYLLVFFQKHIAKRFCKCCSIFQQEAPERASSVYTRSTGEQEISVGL

COC(=O)NC(CCN1CCC2(C=Cc3ccccc32)CC1)C(=O)NCc1cc(C(F)(F)F)cc(C(F)(F)F)c1 (stereo not drawn)
IC50 [1]: 805 nM

C[C@H]1CN(CC[C@H](C(=O)NCc2cc(C(F)(F)F)cc(C(F)(F)F)c2)C2CC2)CC[C@@]12C=Cc1ccccc12
inhibition [2]: 8%
inhibition [3]: 38%
inhibition [4]: 9%
AUC (Rattus norvegicus [5]): 4.17 µM·h
clearance [6]: 7.36 mL/min/kg
Vd [7]: 2.19 L/kg
half-life [8]: 4.11 h
Cmax [9]: 1580 nM
Tmax (Rattus norvegicus [10]): 4.67 µM
F (Rattus norvegicus [11]): 98%
AUC (Rattus norvegicus [12]): 4.08 µM·h
IC50 [1]: 14 nM
IC50 [13]: 4 nM
IC50 [14]: 4 nM
inhibition [15]: -5%
inhibition [16]: 3%

C[C@H]1CN(CC[C@H](CC2CC2)C(=O)NCc2cc(C(F)(F)F)cc(C(F)(F)F)c2)CC[C@@]12C=Cc1ccccc12
IC50 [1]: 25 nM
IC50 [13]: 9 nM
IC50 [14]: 3 nM

O=C(NCc1cc(C(F)(F)F)cc(C(F)(F)F)c1)C(CCN1CCC2(C=Cc3ccccc32)CC1)NS(=O)(=O)C(F)(F)F (stereo not drawn)
IC50 [1]: 125 nM

O=C(NCc1cc(C(F)(F)F)cc(C(F)(F)F)c1)C(CCN1CCC2(C=Cc3ccccc32)CC1)NS(=O)(=O)c1ccccc1 (stereo not drawn)
inhibition [17]: 7%

O=C(NCc1cc(C(F)(F)F)cc(C(F)(F)F)c1)C(CCN1CCC2(C=Cc3ccccc32)CC1)C1CCCCC1 (stereo not drawn)
IC50 [1]: 160 nM
IC50 [13]: 73 nM

CS(=O)(=O)N1CCCC(C(CCN2CCC3(C=Cc4ccccc43)CC2)C(=O)NCc2cc(C(F)(F)F)cc(C(F)(F)F)c2)C1 (stereo not drawn)
inhibition [18]: 70%
IC50 [1]: 783 nM

CC(C)[C@@H](CCN1CCC2(C=Cc3ccccc32)CC1)C(=O)NCc1cc(C(F)(F)F)cc(C(F)(F)F)c1
IC50 [1]: 349 nM
IC50 [13]: 72 nM

CC(=O)Nc1ncc(S(=O)(=O)NC(CCN2CCC3(C=Cc4ccccc43)CC2)C(=O)NCc2cc(C(F)(F)F)cc(C(F)(F)F)c2)s1 (stereo not drawn)
inhibition [17]: 45%

COC(=O)C[C@@H](CCN1CCC(c2ccccc2)CC1)C(=O)NCc1cc(C(F)(F)F)cc(C(F)(F)F)c1
inhibition [17]: 38%

O=CNC(CCN1CCC2(C=Cc3ccccc32)CC1)C(=O)NCc1cc(C(F)(F)F)cc(C(F)(F)F)c1 (stereo not drawn)
inhibition [17]: 25%

O=C(NCc1cc(C(F)(F)F)cc(C(F)(F)F)c1)C(CCN1CCC2(C=Cc3ccccc32)CC1)Cc1ccccc1 (stereo not drawn)
IC50 [1]: 298 nM
IC50 [13]: 232 nM

CC(O)C(CCN1CCC(c2ccc(F)cc2)CC1)C(=O)NCc1cc(C(F)(F)F)cc(C(F)(F)F)c1 (stereo not drawn)
IC50 [13]: 462 nM

C[C@H]1CN(CCCC(=O)NCc2cc(C(F)(F)F)cc(C(F)(F)F)c2)CC[C@@]12C=Cc1ccccc12
IC50 [1]: 173 nM
IC50 [13]: 93 nM

O=C(NCc1cc(C(F)(F)F)cc(C(F)(F)F)c1)C(CCN1CCC2(C=Cc3ccccc32)CC1)NS(=O)(=O)c1cccs1 (stereo not drawn)
inhibition [17]: 20%

O=C(NCc1cc(C(F)(F)F)cc(C(F)(F)F)c1)[C@@H](CCN1CCC2(C=Cc3ccccc32)CC1)C1CC1
IC50 [1]: 98 nM
IC50 [13]: 15 nM

C[C@H]1CN(CC[C@H](C(=O)NCc2cc(C(F)(F)F)cc(C(F)(F)F)c2)C2CCC2)CC[C@@]12C=Cc1ccccc12
IC50 [1]: 28 nM
IC50 [13]: 12 nM
IC50 [14]: 11 nM

O=C(NCc1cc(C(F)(F)F)cc(C(F)(F)F)c1)[C@@H](CCN1CCC(c2ccccc2)CC1)C1CC1
IC50 [1]: 285 nM
IC50 [13]: 129 nM

CC[C@H]1CN(CC[C@H](C(=O)NCc2cc(C(F)(F)F)cc(C(F)(F)F)c2)c2ccc(F)cc2)CC[C@@]12C=Cc1ccccc12
IC50 [1]: 437 nM

C[C@H]1CN(CC[C@@H](C(=O)NCc2cc(C(F)(F)F)cc(C(F)(F)F)c2)C2CC2)CC[C@@]12C=Cc1ccccc12
IC50 [1]: 80 nM
IC50 [13]: 13 nM

CS(=O)(=O)NC(CCN1CCC2(C=Cc3ccccc32)CC1)C(=O)NCc1cc(C(F)(F)F)cc(C(F)(F)F)c1 (stereo not drawn)
IC50 [1]: 244 nM

O=C(NCc1cc(C(F)(F)F)cc(C(F)(F)F)c1)[C@@H](CCN1CCC(c2ccc(F)cc2)CC1)C1CC1
IC50 [1]: 280 nM
IC50 [13]: 72 nM

C=CC[C@H](CCN1CCC(c2ccccc2)CC1)C(=O)NCc1cc(C(F)(F)F)cc(C(F)(F)F)c1
IC50 [1]: 642 nM
IC50 [13]: 216 nM

C[C@H](CCN1CCC2(C=Cc3ccccc32)CC1)C(=O)NCc1cc(C(F)(F)F)cc(C(F)(F)F)c1
IC50 [1]: 231 nM
IC50 [13]: 37 nM

O=C1NCC(C(=O)NC(CCN2CCC3(C=Cc4ccccc43)CC2)C(=O)NCc2cc(C(F)(F)F)cc(C(F)(F)F)c2)N1 (stereo not drawn)
IC50 [1]: 525 nM

CC(=O)N1CCCC(C(CCN2CCC3(C=Cc4ccccc43)CC2)C(=O)NCc2cc(C(F)(F)F)cc(C(F)(F)F)c2)C1 (stereo not drawn)
IC50 [1]: 660 nM
IC50 [13]: 80 nM

C[C@H]1CN(CC[C@H](C(=O)NCc2cc(C(F)(F)F)cc(C(F)(F)F)c2)c2ccc(F)cc2)CC[C@@]12C=Cc1ccccc12
IC50 [1]: 67 nM

C[C@@H](CCN1CCC2(C=Cc3ccccc32)CC1)C(=O)NCc1cc(C(F)(F)F)cc(C(F)(F)F)c1
IC50 [1]: 605 nM
IC50 [13]: 86 nM

O=C(CCCN1CCC2(C=Cc3ccccc32)CC1)NCc1cc(C(F)(F)F)cc(C(F)(F)F)c1
inhibition [18]: 80%
IC50 [1]: 570 nM

CC(C)[C@H](CCN1CCC2(C=Cc3ccccc32)CC1)C(=O)NCc1cc(C(F)(F)F)cc(C(F)(F)F)c1
IC50 [1]: 204 nM
IC50 [13]: 47 nM

COC(=O)C[C@H](CCN1CCC(c2ccccc2)CC1)C(=O)NCc1cc(C(F)(F)F)cc(C(F)(F)F)c1
inhibition [17]: 42%

O=C(NCc1cc(C(F)(F)F)cc(C(F)(F)F)c1)C(CCN1CCC2(C=Cc3ccccc32)CC1)C1CC1 (stereo not drawn)
IC50 [1]: 69 nM
IC50 [13]: 38 nM

CC(O)C(CCN1CC[C@@]2(C=Cc3ccccc32)[C@@H](C)C1)C(=O)NCc1cc(C(F)(F)F)cc(C(F)(F)F)c1 (stereo partly drawn)
IC50 [13]: 48 nM

CCC[C@H](CCN1CCC(c2ccccc2)CC1)C(=O)NCc1cc(C(F)(F)F)cc(C(F)(F)F)c1
IC50 [1]: 126 nM
IC50 [13]: 42 nM

C=CC[C@H](CCN1CCC2(C=Cc3ccccc32)CC1)C(=O)NCc1cc(C(F)(F)F)cc(C(F)(F)F)c1
IC50 [1]: 193 nM
IC50 [13]: 37 nM

NC(CCN1CCC2(C=Cc3ccccc32)CC1)C(=O)NCc1cc(C(F)(F)F)cc(C(F)(F)F)c1 (stereo not drawn)
inhibition [17]: 33%
